From ChEMBL document CHEMBL4152200, “Targeting the entrance channel of NNIBP: Discovery of diarylnicotinamide 1,4-disubstituted 1,2,3-triazoles as novel HIV-1 NNRTIs with high potency against wild-type and E138K mutant virus” (Eur J Med Chem, 2018)
pEC50, pIC50: −log10 of the molar value.

Key:
[1] = system: Human immunodeficiency virus 1; assay: Resistance factor, ratio of EC50 for HIV1 harboring reverse transcriptase F227L/V106A mutant to EC50 for wild-type HIV-1 3B; format: functional
In short: (§1)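 Resistance fold is EC₅₀ against the mutant strain divided by EC₅₀ against WT IIIB. Both EC₅₀ values come from the 5-day MTT protection assay in MT-4 cells infected with 100–300 CCID₅₀ of virus.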

[2] = system: Human immunodeficiency virus 1; assay: Antiviral activity against wild-type HIV-1 NL4-3 infected in human TZM-bl cells assessed as inhibition of viral replication after 2 days by bright Glo-luciferase reporter gene assay; format: functional, organism-based; conditions: Human immunodeficiency virus 1, NL4-3, TZM-bl, 48 h
In short: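 TZM-bl cells infected with 800 TCID₅₀ of NL4-3 in the presence of a range of compound concentrations; single-round infection. After 2 days medium removed, Bright-Glo added and luminescence read. EC₅₀ is the concentration giving a 50% fall in relative light units relative to virus-control wells. Mean ± SD from at least triplicate.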

[3] = system: Human immunodeficiency virus 1; assay: Resistance factor, ratio of EC50 for HIV1 harboring reverse transcriptase Y181C mutant to EC50 for wild-type HIV-1 3B; format: functional; in short: as §1
[4] = system: Human immunodeficiency virus 1; assay: Resistance factor, ratio of EC50 for HIV1 harboring reverse transcriptase Y188L mutant to EC50 for wild-type HIV-1 3B; format: functional; in short: as §1
[5] = system: Human immunodeficiency virus 1; assay: Antiviral activity against wild-type HIV-1 3B infected in human MT4 cells assessed as inhibition of viral replication after 5 days by MTT assay; format: functional, organism-based; conditions: Human immunodeficiency virus 1, 3B, MT4, 120 h
[6] = system: Human immunodeficiency virus 1; assay: Resistance factor, ratio of EC50 for HIV1 harboring reverse transcriptase L100I mutant to EC50 for wild-type HIV-1 3B; format: functional; in short: as §1
TZM = assay: Cytotoxicity against human TZM-bl cells by CytoTox-Glo reagent-based assay; format: cell-based
In short: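 TZM-bl cells exposed to compound at various concentrations. Cytotoxicity measured by CytoTox-Glo assay.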

MT4 = assay: (§2) Cytotoxicity against human MT4 cells assessed as decrease in cell viability after 5 days by MTT assay; format: cell-based; conditions: mt4, 120 h
In short: (§3)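 Mock-infected MT-4 cells, exponentially growing, seeded with compound in culture medium without virus; run in parallel with the antiviral assay. Viability read spectrophotometrically by MTT reduction five days later.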

[7] = system: Human immunodeficiency virus 1; assay: Resistance factor, ratio of EC50 for HIV1 harboring reverse transcriptase E138K mutant to EC50 for wild-type HIV-1 3B; format: functional; in short: as §1
[8] = system: Human immunodeficiency virus 1; assay: Antiviral activity against HIV1 harboring reverse transcriptase F227L/V106A double mutant infected in human MT4 cells assessed as inhibition of viral replication after 5 days by MTT assay; format: functional, organism-based; conditions: Human immunodeficiency virus 1, MT4, 120 h
[9] = system: Human immunodeficiency virus 1; assay: Resistance factor, ratio of EC50 for HIV1 harboring reverse transcriptase K103N mutant to EC50 for wild-type HIV-1 3B; format: functional; in short: as §1
[10] = system: Human immunodeficiency virus 1; assay: Antiviral activity against HIV1 harboring reverse transcriptase L100I mutant infected in human MT4 cells assessed as inhibition of viral replication after 5 days by MTT assay; format: functional, organism-based; conditions: Human immunodeficiency virus 1, MT4, 120 h
[11] = Selectivity index, ratio of CC50 for human MT4 cells to EC50 for HIV1 harboring reverse transcriptase K103N mutant; format: toxicity; conditions: read-out: Ratio CC50/EC50
In short: (§4)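 SI is CC₅₀ divided by EC₅₀, both by MTT after 5 days in MT-4 cells. CC₅₀ comes from mock-infected cultures run in parallel and is the concentration reducing their viability by 50%. EC₅₀ comes from cultures infected with the given mutant strain at 100–300 CCID₅₀.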

[12] = Selectivity index, ratio of CC50 for human MT4 cells to EC50 for HIV1 harboring reverse transcriptase Y188L mutant; format: toxicity; conditions: read-out: Ratio CC50/EC50; in short: as §4
[13] = system: Human immunodeficiency virus 1; assay: Antiviral activity against HIV1 harboring reverse transcriptase E138K mutant infected in human MT4 cells assessed as inhibition of viral replication after 5 days by MTT assay; format: functional, organism-based; conditions: Human immunodeficiency virus 1, MT4, 120 h
[14] = system: Human immunodeficiency virus 1; assay: Antiviral activity against HIV1 harboring reverse transcriptase K103N mutant infected in human MT4 cells assessed as inhibition of viral replication after 5 days by MTT assay; format: functional, organism-based; conditions: Human immunodeficiency virus 1, MT4, 120 h
[15] = Selectivity index, ratio of CC50 for human MT4 cells to EC50 for HIV1 harboring reverse transcriptase Y181C mutant; format: toxicity; conditions: read-out: Ratio CC50/EC50; in short: as §4
[16] = Selectivity index, ratio of CC50 for human MT4 cells to EC50 for HIV1 harboring reverse transcriptase L100I mutant; format: toxicity; conditions: read-out: Ratio CC50/EC50; in short: as §4
[17] = system: Human immunodeficiency virus 1; assay: Antiviral activity against HIV1 harboring reverse transcriptase Y188L mutant infected in human MT4 cells assessed as inhibition of viral replication after 5 days by MTT assay; format: functional, organism-based; conditions: Human immunodeficiency virus 1, MT4, 120 h
In short: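 MT-4 cells in exponential growth, resuspended into wells holding HIV-1 stock (IIIB, RES056 K103N/Y181C, F227L/V106A, L100I, K103N, E138K, Y181C or Y188L) at 100–300 CCID₅₀, or into mock-infected wells. Viability read by MTT reduction to formazan, measured spectrophotometrically 5 days post-infection. EC₅₀ is the concentration giving 50% protection against virus-induced cytotoxicity.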

[18] = system: Human immunodeficiency virus 1; assay: Antiviral activity against HIV-1 RES056 harboring reverse transcriptase K103N/Y181C double mutant infected in human MT4 cells assessed as inhibition of viral replication after 5 days by MTT assay; format: functional, organism-based; conditions: Human immunodeficiency virus 1, RES056, MT4, 120 h
[19] = Selectivity index, ratio of CC50 for human TZM-bl cells to EC50 for wild-type HIV-1 NL4-3 infected in human TZM-bl cells; format: toxicity, cell-based; conditions: read-out: Ratio CC50/EC50
In short: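 SI is CC₅₀ divided by EC₅₀ in TZM-bl cells. CC₅₀ from CytoTox-Glo assay, averaged from two independent tests. EC₅₀ from single-round infection with 800 TCID₅₀ NL4-3, luciferase luminescence read at 2 days and expressed relative to virus controls.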

[20] = system: Human immunodeficiency virus 1; assay: Antiviral activity against HIV1 harboring reverse transcriptase Y181C mutant infected in human MT4 cells assessed as inhibition of viral replication after 5 days by MTT assay; format: functional, organism-based; conditions: Human immunodeficiency virus 1, MT4, 120 h
[21] = Selectivity index, ratio of CC50 for human MT4 cells to EC50 for HIV1 harboring reverse transcriptase E138K mutant; format: toxicity; conditions: read-out: Ratio CC50/EC50; in short: as §4
[22] = biological target: Human immunodeficiency virus type 1 reverse transcriptase (Human immunodeficiency virus 1, UniProt Q72547); assay: Inhibition of wild-type HIV1 reverse transcriptase assessed as decrease in digoxigenin and biotin-dUTP incorporation in to DNA using poly(A)/oligo(dT)15 as template/primer after 1 hr by ELISA
In short: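 Kit ELISA on wild-type HIV-1 RT with poly(A)·oligo(dT)15 as template/primer and digoxigenin- and biotin-labelled dUTP. Incorporated label detected with peroxidase-conjugated anti-digoxigenin antibody and ABTS substrate. IC₅₀ is the concentration inhibiting biotin-dUTP incorporation by 50%.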

[23] = Selectivity index, ratio of CC50 for human MT4 cells to EC50 for HIV1 harboring reverse transcriptase F227L/V106A mutant; format: toxicity; conditions: read-out: Ratio CC50/EC50; in short: as §4
[24] = Selectivity index, ratio of CC50 for human MT4 cells to EC50 for wild-type HIV1 3B; format: toxicity; conditions: read-out: Ratio CC50/EC50
In short: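 Wild-type HIV-1 IIIB at 100–300 CCID50 added to MT-4 cells with compound, with mock-infected wells in parallel. MTT viability was read at day 5. […] SI = CC50/EC50.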

[25] = as §2; format: cell-based; conditions: MT4 cells; in short: as §3

Structure (SMILES) | Ratio EC50 [1] | pEC50 [2] | Ratio EC50 [3] | Ratio EC50 [4] | pEC50 [5] | Ratio EC50 [6] | CC50 (TZM) [nM] | CC50 (MT4) [nM] | Ratio EC50 [7] | pEC50 [8] | Ratio EC50 [9] | pEC50 [10] | selectivity ratio [11] | selectivity ratio [12] | pEC50 [13] | pEC50 [14] | selectivity ratio [15] | selectivity ratio [16] | pEC50 [17] | pEC50 [18] | also measured
Cc1cc(C)c(Oc2cc(Nc3ccc(C#N)cc3)ncc2C(=O)NCc2cn(CC(=O)N3CCOCC3)nn2)c(C)c1 | 30.5 | 7.70 | 12 | 358 | 7.70 | 306.5 | > 215000 | 181000 | 1.4 | 6.21 | 19 | 5.21 | 473 | 25 | 7.57 | 6.42 | 761 | 30 | 5.15 | 4.80 | selectivity ratio [19]: > 10.8; pEC50 [20]: 6.62; selectivity ratio [21]: 6800; pIC50 [22]: 5.80; selectivity ratio [23]: 297
Cc1cc(C)c(Oc2cc(Nc3ccc(C#N)cc3)ncc2C(=O)NCc2cn(CC(=O)N3CCCC3)nn2)c(C)c1 | 12 | 7.62 | 4.3 | 74 | 7.70 | 48 | > 221000 | 58100 | 0.7 | 6.62 | 13.5 | 6.02 | 214 | 39 | 7.85 | 6.57 | 686 | 60 | 5.83 | 5.84 | selectivity ratio [24]: 2900; selectivity ratio [19]: > 9.2; pEC50 [20]: 7.07; selectivity ratio [21]: 4190; pIC50 [22]: 5.57; selectivity ratio [23]: 245
O=C1Nc2ccc(Cl)cc2[C@@](C#CC2CC2)(C(F)(F)F)O1 [EFAVIRENZ] |  |  |  |  |  |  |  |  |  |  |  |  |  |  |  |  |  |  |  |  | CC50 at 120 h [25]: > 6340 nM
Cc1ccnc2c1NC(=O)c1cccnc1N2C1CC1 [NEVIRAPINE] |  |  |  |  | 6.59 |  |  |  |  |  |  |  |  |  |  |  |  |  |  | < 4.82 | CC50 at 120 h [25]: > 15000 nM
Cc1cc(/C=C/C#N)cc(C)c1Nc1ccnc(Nc2ccc(C#N)cc2)n1 [RILPIVIRINE] |  |  |  |  |  |  | > 341000 |  |  |  |  |  |  |  |  |  |  |  |  |  | 
